# Article PMC11421684 (Food and chemical toxicology : an international journal …, 2014)
# Read-outs that look alike come from different tables or passages of the source.
# How the values were obtained:
# pregnant rats [1] = settings: F344 rats, MEL in feed; ref Melnick et al. (1984); cited from earlier work
# [2] = Serum chemistry, renal function; assay type: in vivo, rat; settings: for Blood urea nitrogen (mean ± SEM) / Creatinine (mean ± SEM) / Uric acid (mean ± SEM): serum
# Summary of the method: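 Serum was taken from pregnant and non-pregnant rats after 10 days of gavage with vehicle or 1000 mg/kg BW/day test compound. Samples were brought to room temperature. BUN, creatinine and uric acid were measured on a benchtop veterinary chemistry analyser. Results were compared with control and the other treated group.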
# kidney = assay: Kidney wet-mount analysis for renal crystals; assay type: in vivo, rat
# Summary of the method: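 After 10 days of gavage at 1000 mg/kg BW/day, a thin fresh renal slice spanning cortex and medulla was weighed. It was compressed between two slides with a coverslip and examined fresh by light microscopy. Crystals were ranked on a subjective 0–5 scale; some views used polarised light.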
# [3] = Formalin, ethanol and freezing effects on renal crystals; set-up: species or system rat
# Summary of the method: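 Fresh kidney wet-mounts with crystal rank 4–5 were flooded with 10% neutral buffered formalin and photographed repeatedly. Times were 0, 1, 2, 3 and 24 h for melamine-exposed kidney and 0, 10, 20, 30 min and 1 h for cyanuric acid-exposed kidney. Sections in 100% ethanol were checked daily for up to 6 days. Frozen tissue, either freeze–thawed or held at −70 °C, was cut into 6 μm cryosections, unstained or unfixed H&E.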
# [4] = Weight gains, feed and water consumption of gavaged rats; assay type: in vivo, rat
# Summary of the method: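 Rats were housed singly at 18–26 °C, 40–70% RH and 12 h light/dark, with feed and water ad libitum. They were gavaged for 10 days from GD10 with vehicle (1% CMC-Na) or 1000 mg/kg BW/day test compound. Fluid intake was measured every 3 days and feed every 7 days. For dams, adjusted gain = GD20 body weight minus gravid uterus weight and GD10 weight.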
# kidney and bladder = assay: Histopathology of kidney and bladder; assay type: in vivo, rat
# [5] = oral, female rats; ref Jacob et al., 2012; cited from earlier work
# pregnant rats [6] = assay: Reproductive indices at necropsy; assay type: in vivo, rat; settings: dams
# Summary of the method: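 Time-pregnant rats were gavaged daily for 10 days from GD10 with 1% CMC-Na or 1000 mg/kg BW/day test compound. At necropsy the gravid uterus was removed whole and weighed, and corpora lutea, implants, and early and late deaths were recorded. Groups were compared against both control and the other triazine group.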
# [7] = pregnant rats, ref Jingbin et al. (2010), cited from earlier work
# [8] = Body weight and organ weights standardized to body weight; assay type: in vivo, rat; settings: 1000 mg/kg BW/day; for Paired kidney weight standardized to body weight (% ± SEM): group mean
# [9] = Amniotic fluid triazine analysis by LC-MS/MS; assay type: in vivo, rat; settings: pregnant female rats, pooled by dam; label = dose group; LOD 0.4 μg/mL
# Summary of the method: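 Amniotic fluid came from GD20 dams gavaged for 10 days with vehicle or 1000 mg/kg BW/day test compound. Melamine and cyanuric acid were measured by a previously published LC-MS/MS method, validated with pre-spiked amniotic fluid. Serum-to-amniotic fluid Pearson correlations were run only on rats with both samples (p ≤ 0.05).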
# ABCG2 = settings: MDCK cells; ref Partanen et al. (2012); cited from earlier work
# ABCB1 = settings: MDCK cells; ref Partanen et al. (2012); cited from earlier work
# fetuses = assay: Fetal data; assay type: in vivo, rat; settings: dams, 1000 mg/kg BW/day, GD20
# Summary of the method: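 Dams were dosed by gavage (1000 mg/kg BW/day or 1% CMC-Na vehicle) for 10 days from GD10. At GD20 necropsy, the gravid uterus was removed whole and weighed. Each viable fetus was recorded for uterine position, sex, weight, crown-rump length and external abnormalities. Runts were defined as below 70% of the control litter average weight by gender.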
# [10] = Serum triazine analysis by LC-MS/MS; assay type: in vivo; settings: pregnant female rats, individual rat; label = dose group; LOD 0.4 μg/mL
# Summary of the method: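 Serum was collected from each rat after 10 daily gavages of 1000 mg/kg BW/day test compound or vehicle. Melamine and cyanuric acid were quantified by a previously published LC-MS/MS method, validated with pre-spiked serum samples at several fortification levels. Natural-log serum concentrations were compared between pregnant and non-pregnant rats by two-sided t-test (p ≤ 0.05).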
# rats = assay: Clinical observations and survival; assay type: in vivo, rat; settings: 1000 mg/kg BW/day
# Summary of the method: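 Female rats, time-pregnant or non-pregnant, were weight-stratified and randomised from GD10. They were gavaged each morning for 10 days with 1% CMC-Na vehicle or 1000 mg/kg BW/day test compound at 1 mL/100 g (n = 11/group; pregnant high-triazine group n = 13). Observations were made at least twice on day 1, then at least daily, covering skin, fur, eyes, mucosa, autonomic/CNS signs and behaviour. Animals removed early were counted as deaths.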
# ABCC2 = settings: MDCK cells; ref Partanen et al. (2012); cited from earlier work
# [11] = not pregnant rats, 1000 mg/kg BW/day
# [12] = pregnant rats, 1000 mg/kg BW/day
# [13] = kidney, H&E, pregnant and non-pregnant
# [14] = 1000 mg/kg BW/day, necropsy GD20
compound,measurement,setting,value
"Nc1nc(N)nc(N)n1 [MEL, melamine]",Microscopically-observed pathology in the ovaries or uteri,pregnant rats [1],did not report any microscopically-observed pathology
same,Effect on uric acid serum levels versus control rats,[2]; 1000 mg/kg BW/day,did not appear to have an effect
same,Blood urea nitrogen (mean ± SEM),[2]; [11],62.45 ± 17.32^^ mg/dL
same,Creatinine (mean ± SEM),[2]; [11],1.28 ± 0.27^^ mg/dL
same,Uric acid (mean ± SEM),[2]; [11],4.18 ± 0.29 mg/dL
same,Mean creatinine of all treated rats,[2]; pregnant and non-pregnant pooled,1.4 mg/dL
same,Mean BUN of all treated rats,"[2]; pregnant and non-pregnant pooled, all but one had crystals",69 mg/dL
same,"BUN and creatinine levels, elevation over control and CYA group levels",[2]; pregnant and non-pregnant rats,2–4 times
same,Blood urea nitrogen (mean ± SEM),[2]; [12],78.25 ± 18.41^^ mg/dL
same,Creatinine (mean ± SEM),[2]; [12],1.45 ± 0.22^^ mg/dL
same,Uric acid (mean ± SEM),[2]; [12],3.45 ± 0.12 mg/dL
same,Number of rats with non-pigmented pyramidal uroliths adjacent to the papilla,kidney; 1000 mg/kg BW/day,4
same,Treated rats that developed renal crystals (percent),"kidney; pregnant and non-pregnant combined, MEL n = 24, CYA n = 22, wet-mount",96%
same,Number of treated rats that developed renal crystals,"kidney; pregnant and non-pregnant combined, MEL of 24, CYA of 22, wet-mount",23
same,Stability of crystals to freeze–thaw cycles,"[3]; frozen kidney tissue, CYA stable if held at −70 °C",able to withstand freeze–thaw cycles
same,Period over which crystals progressively dissolve in 100% ethanol,[3]; kidney wet-mount sections,6 days
same,Time within which crystal presence was greatly reduced in formalin,[3]; kidney wet-mount sections,≤ 2 h
same,Total feed consumption (g ± SEM),[4]; [11],112.3 ± 9.2^^ g
same,Total water consumption (g ± SEM),[4]; [11],295.1 ± 21.9 g
same,Total bw gain (g ± SEM),"[4]; not pregnant rats, 1000 mg/kg BW/day gavage 10 days, brackets indicate negative",(9.1) ± 6.5^^ g
same,Total feed consumption (g ± SEM),[4]; [12],122.2 ± 11.0^^ g
same,Total water consumption (g ± SEM),[4]; [12],391.8 ± 43.6 g
same,Total bw gain (g ± SEM),"[4]; pregnant rats, 1000 mg/kg BW/day gavage GD10-20",5.7 ± 14.9^^ g
same,Adjusted weight gain (g ± SEM),"[4]; pregnant rats, GD20 body weight minus gravid uterus weight and GD10 weight, brackets indicate negative, 1000 mg/kg BW/day",(32.0) ± 14.6^^ g
same,Number of rats with epithelial necrosis in the bladder,"kidney and bladder; MEL: pregnant rats, minimal to marked, CYA: 1 pregnant, 2 non-pregnant, mild",3
same,Rats with tubular dilation,kidney and bladder; [13],92%
same,Rats with tubular necrosis,kidney and bladder; [13],100%
same,Area under the curve (AUC),[5],1992 ng·h/mL
same,Half-life,[5],1.92 h
same,No. corpea lutea (mean ± SEM),"pregnant rats [6]; 1000 mg/kg BW/day gavage GD10-20, necropsy GD20",15.1 ± 0.4
same,Early and late deaths (mean% of implants ± SEM),pregnant rats [6]; [14],60.3 ± 14.2^^ % of implants
same,Early deaths (mean% of implants ± SEM),pregnant rats [6]; [14],28.8 ± 12.5^@ % of implants
same,Implant efficiency (mean% ± SEM),pregnant rats [6]; [14],88.0 ± 3.6%
same,Late deaths (mean% of implants ± SEM),pregnant rats [6]; [14],31.6 ± 13.1 % of implants
same,No. fetuses alive (mean ± SEM),pregnant rats [6]; [14],5.5 ± 2.0
same,No. implants (mean ± SEM),pregnant rats [6]; [14],13.3 ± 0.6
same,Percent alive both genders (mean% ± SEM),pregnant rats [6]; [14],39.7 ± 14.2%
same,Percent live females (mean% ± SEM),pregnant rats [6]; [14],40.7 ± 3.8%
same,Detection of melamine in amniotic fluid,[7]; 40 mg/kg BW GD13 to GD20,did not detect
same,Detection of melamine in amniotic fluid,[7]; 400 mg/kg BW,detected
same,Amniotic fluid concentration as percent of maternal serum,[7],approximately 17%
same,GD20 Body weight (g ± SEM),[8]; not pregnant rats,211.3 ± 6.3 g
same,Heart weight standardized to body weight (% ± SEM),[8]; not pregnant rats,0.43 ± 0.02 %
same,Left kidney weight standardized to body weight (% ± SEM),[8]; not pregnant rats,0.65 ± 0.06%
same,Liver weight standardized to body weight (% ± SEM),[8]; not pregnant rats,3.70 ± 0.14%
same,Right kidney weight standardized to body weight (% ± SEM),[8]; not pregnant rats,0.68 ± 0.08^^ %
same,Spleen weight standardized to body weight (% ± SEM),[8]; not pregnant rats,0.26 ± 0.02%
same,Paired kidney weight standardized to body weight (% ± SEM),[8]; not pregnant rats,1.33 ± 0.13^^ %
same,GD20 Body weight (g ± SEM),[8]; pregnant rats,247.6 ± 11.5 g
same,Heart weight standardized to body weight (% ± SEM),[8]; pregnant rats,0.37 ± 0.03^^ %
same,Left kidney weight standardized to body weight (% ± SEM),[8]; pregnant rats,0.52 ± 0.05%
same,Liver weight standardized to body weight (% ± SEM),[8]; pregnant rats,3.64 ± 0.08%
same,Right kidney weight standardized to body weight (% ± SEM),[8]; pregnant rats,0.56 ± 0.05^^ %
same,Spleen weight standardized to body weight (% ± SEM),[8]; pregnant rats,0.16 ± 0.03%
same,Paired kidney weight standardized to body weight (% ± SEM),[8]; pregnant rats,1.09 ± 0.10^^ %
same,"CYA concentration, Amniotic Fluid",[9],<LOD
same,Substrate for ABC transporter ABCG2,ABCG2,not a substrate
same,Substrate for ABC transporter ABCB1,ABCB1,not a substrate
same,Average crown rump length (mean cm ± SEM),fetuses,3.62 ± 0.23^^ cm
same,Average fetal body weight (g ± SEM),fetuses,2.85 ± 0.48^^ g
same,Litter size (mean ± SEM),fetuses,5.5 ± 2.0^^
same,"CYA concentration, Serum",[10],<LOD
same,Animals removed from the study early,rats; non-pregnant rats (n = 11),1
same,Maternal health during 10 day dosing period,rats; pregnant and non-pregnant rats,lost condition
same,Animals removed from the study early,rats; pregnant rats (n = 13),7
same,Substrate for ABC transporter ABCC2,ABCC2,not a substrate
